Our source for the Activity values is ChEMBL document CHEMBL1641579, “Synthesis and biological evaluation of 7-substituted-1-(3-bromophenylamino)isoquinoline-4-carbonitriles as inhibitors of myosin light chain kinase and epidermal growth factor receptor” (Bioorg Med Chem, 2011).

In assay [1] the target is Tyrosine-protein kinase CSK (Homo sapiens) (UniProt P41240). The assay can be described thus: Inhibition of CSK assessed as residual activity at 10 uM. In outline:
(§1)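 Kinase panel screen run as a radioactive activity assay at single compound concentration. Score reported as percent activity remaining relative to DMSO controls (100%).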

Assay [2] deals with T1, Dual specificity tyrosine-phosphorylation-regulated kinase 2 (Homo sapiens) (UniProt Q92630).
T1 sequence (whole entry): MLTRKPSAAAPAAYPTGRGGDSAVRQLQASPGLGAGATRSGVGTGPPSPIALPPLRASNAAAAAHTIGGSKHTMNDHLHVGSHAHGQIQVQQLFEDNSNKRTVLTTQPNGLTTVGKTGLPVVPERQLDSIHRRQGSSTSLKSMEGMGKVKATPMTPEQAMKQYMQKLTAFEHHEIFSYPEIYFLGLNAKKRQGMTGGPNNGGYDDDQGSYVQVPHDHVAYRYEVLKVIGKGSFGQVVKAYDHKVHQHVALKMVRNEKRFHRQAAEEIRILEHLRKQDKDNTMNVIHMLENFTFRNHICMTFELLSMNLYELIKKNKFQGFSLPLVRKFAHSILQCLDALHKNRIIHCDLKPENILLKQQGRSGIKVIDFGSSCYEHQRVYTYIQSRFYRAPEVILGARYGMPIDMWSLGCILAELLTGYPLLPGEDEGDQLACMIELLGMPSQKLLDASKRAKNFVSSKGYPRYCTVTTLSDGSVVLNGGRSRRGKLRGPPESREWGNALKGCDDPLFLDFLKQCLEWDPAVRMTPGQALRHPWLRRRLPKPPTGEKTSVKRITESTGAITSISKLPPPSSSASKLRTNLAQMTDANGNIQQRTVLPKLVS
The assay can be described thus: Inhibition of DYRK2 assessed as residual activity at 10 uM. The gist of the method:
as §1

Assay [3] concerns the target Ribosomal protein S6 kinase alpha-5 (Homo sapiens) (UniProt O75582). The assay can be described thus: Inhibition of MSK1 assessed as residual activity at 10 uM. The gist of the method: (§2)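 Panel screen by radioactive kinase assay at a single inhibitor concentration. Score is the percent activity remaining relative to DMSO controls (100%).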
Assay [4] deals with T2, MAP kinase-activated protein kinase 5 (Homo sapiens) (UniProt Q8IW41).
T2 sequence (whole entry): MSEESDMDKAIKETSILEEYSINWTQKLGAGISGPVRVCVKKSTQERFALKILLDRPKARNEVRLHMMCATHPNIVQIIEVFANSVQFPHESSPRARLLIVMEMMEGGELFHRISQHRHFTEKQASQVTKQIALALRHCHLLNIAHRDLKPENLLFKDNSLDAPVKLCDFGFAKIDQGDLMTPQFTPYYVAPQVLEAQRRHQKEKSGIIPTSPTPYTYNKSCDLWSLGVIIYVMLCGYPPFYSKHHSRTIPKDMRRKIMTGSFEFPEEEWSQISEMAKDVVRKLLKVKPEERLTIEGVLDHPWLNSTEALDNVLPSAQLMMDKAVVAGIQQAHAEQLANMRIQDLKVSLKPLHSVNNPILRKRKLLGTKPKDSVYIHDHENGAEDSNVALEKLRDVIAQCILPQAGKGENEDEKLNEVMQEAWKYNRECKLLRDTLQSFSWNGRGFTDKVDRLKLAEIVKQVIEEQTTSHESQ
The assay can be described thus: Inhibition of PRAK assessed as residual activity at 10 uM. The gist of the method:
as §2

Assay [5] addresses Serine/threonine-protein kinase PAK 4 (Homo sapiens) (UniProt O96013). The assay can be described thus: Inhibition of PAK4 assessed as residual activity at 10 uM. In outline:
as §2

The target in assay [6] is Insulin receptor (Homo sapiens) (UniProt P06213). The experiment in a line: Inhibition of IR assessed as residual activity at 10 uM. In outline:
as §1

The target in assay [7] is T3, Interleukin-1 receptor-associated kinase 4 (Homo sapiens) (UniProt Q9NWZ3).
T3 sequence (whole entry): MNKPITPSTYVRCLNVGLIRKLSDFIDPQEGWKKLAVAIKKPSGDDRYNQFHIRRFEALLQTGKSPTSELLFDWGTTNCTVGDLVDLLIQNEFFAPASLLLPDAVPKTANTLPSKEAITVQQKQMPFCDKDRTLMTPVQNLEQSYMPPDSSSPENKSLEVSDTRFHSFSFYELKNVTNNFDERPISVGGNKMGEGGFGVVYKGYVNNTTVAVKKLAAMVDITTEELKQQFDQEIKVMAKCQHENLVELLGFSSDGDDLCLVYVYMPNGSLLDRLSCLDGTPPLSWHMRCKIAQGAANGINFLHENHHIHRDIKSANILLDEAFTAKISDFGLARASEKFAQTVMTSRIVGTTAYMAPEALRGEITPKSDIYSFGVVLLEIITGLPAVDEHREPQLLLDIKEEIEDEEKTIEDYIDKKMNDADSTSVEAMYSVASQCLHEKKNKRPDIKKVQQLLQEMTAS
The assay can be described thus: Inhibition of IRAK4 assessed as residual activity at 10 uM. In outline:
as §1

The target in assay [8] is Mitogen-activated protein kinase 10 (Homo sapiens) (UniProt P53779). The experiment in a line: Inhibition of JNK3 assessed as residual activity at 10 uM. The gist of the method:
as §1

The target in assay [9] is T4, Ephrin type-B receptor 3 (Homo sapiens) (UniProt P54753).
T4 sequence (whole entry): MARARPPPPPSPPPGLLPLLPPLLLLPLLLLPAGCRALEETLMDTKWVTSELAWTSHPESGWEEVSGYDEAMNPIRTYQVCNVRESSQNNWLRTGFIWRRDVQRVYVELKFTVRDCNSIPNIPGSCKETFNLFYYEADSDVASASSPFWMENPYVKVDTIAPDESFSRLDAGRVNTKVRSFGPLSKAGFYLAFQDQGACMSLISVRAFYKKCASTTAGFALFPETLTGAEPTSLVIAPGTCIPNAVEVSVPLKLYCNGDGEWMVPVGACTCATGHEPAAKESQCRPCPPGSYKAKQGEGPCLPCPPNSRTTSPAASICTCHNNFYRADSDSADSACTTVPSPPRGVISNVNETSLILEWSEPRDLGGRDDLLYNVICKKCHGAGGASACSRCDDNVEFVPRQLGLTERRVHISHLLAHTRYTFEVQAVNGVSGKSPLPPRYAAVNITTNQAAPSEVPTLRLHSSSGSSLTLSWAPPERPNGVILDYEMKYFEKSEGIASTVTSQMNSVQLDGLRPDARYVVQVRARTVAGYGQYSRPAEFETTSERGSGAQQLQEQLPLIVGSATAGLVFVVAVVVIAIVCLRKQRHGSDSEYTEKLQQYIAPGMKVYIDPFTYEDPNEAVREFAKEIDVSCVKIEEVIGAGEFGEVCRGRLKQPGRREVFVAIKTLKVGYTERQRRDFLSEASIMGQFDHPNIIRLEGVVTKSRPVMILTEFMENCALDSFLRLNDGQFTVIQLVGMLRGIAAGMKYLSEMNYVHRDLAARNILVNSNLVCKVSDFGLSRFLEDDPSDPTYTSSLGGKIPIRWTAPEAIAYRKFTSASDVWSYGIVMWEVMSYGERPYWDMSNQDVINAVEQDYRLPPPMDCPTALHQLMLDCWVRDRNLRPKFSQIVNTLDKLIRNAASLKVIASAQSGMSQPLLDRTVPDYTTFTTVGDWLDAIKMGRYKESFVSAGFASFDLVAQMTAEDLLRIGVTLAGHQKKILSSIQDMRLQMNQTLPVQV
The assay can be described thus: Inhibition of EPHB3 assessed as residual activity at 10 uM. The gist of the method: as §1

Mitogen-activated protein kinase 10 (Homo sapiens), sequence (P53779 whole entry): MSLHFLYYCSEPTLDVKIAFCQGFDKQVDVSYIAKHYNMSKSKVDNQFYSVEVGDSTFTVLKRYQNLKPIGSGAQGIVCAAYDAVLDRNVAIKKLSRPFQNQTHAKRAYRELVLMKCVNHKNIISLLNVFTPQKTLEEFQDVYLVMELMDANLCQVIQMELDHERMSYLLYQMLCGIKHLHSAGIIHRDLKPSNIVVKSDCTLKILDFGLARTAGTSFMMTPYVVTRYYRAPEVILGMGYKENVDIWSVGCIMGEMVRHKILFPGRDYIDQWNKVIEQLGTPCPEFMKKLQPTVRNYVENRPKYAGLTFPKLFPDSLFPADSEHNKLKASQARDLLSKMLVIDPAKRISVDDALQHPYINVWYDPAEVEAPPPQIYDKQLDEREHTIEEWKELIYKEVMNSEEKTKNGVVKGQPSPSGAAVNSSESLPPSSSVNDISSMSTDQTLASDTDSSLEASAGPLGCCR
Tyrosine-protein kinase CSK (Homo sapiens), sequence (P41240 whole entry, looked up): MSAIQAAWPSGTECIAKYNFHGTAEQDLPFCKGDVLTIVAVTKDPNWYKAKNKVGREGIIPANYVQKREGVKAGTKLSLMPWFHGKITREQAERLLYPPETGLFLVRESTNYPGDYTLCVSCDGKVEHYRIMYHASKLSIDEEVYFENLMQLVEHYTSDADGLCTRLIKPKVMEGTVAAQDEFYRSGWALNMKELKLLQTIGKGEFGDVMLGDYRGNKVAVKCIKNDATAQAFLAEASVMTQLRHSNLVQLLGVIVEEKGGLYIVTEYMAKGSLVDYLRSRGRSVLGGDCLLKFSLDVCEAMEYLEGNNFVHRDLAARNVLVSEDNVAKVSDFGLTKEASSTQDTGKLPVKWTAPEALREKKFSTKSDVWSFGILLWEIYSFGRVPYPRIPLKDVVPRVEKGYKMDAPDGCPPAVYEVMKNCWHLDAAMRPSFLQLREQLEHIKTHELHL
Insulin receptor (Homo sapiens), sequence (P06213 28-758 limits assumed): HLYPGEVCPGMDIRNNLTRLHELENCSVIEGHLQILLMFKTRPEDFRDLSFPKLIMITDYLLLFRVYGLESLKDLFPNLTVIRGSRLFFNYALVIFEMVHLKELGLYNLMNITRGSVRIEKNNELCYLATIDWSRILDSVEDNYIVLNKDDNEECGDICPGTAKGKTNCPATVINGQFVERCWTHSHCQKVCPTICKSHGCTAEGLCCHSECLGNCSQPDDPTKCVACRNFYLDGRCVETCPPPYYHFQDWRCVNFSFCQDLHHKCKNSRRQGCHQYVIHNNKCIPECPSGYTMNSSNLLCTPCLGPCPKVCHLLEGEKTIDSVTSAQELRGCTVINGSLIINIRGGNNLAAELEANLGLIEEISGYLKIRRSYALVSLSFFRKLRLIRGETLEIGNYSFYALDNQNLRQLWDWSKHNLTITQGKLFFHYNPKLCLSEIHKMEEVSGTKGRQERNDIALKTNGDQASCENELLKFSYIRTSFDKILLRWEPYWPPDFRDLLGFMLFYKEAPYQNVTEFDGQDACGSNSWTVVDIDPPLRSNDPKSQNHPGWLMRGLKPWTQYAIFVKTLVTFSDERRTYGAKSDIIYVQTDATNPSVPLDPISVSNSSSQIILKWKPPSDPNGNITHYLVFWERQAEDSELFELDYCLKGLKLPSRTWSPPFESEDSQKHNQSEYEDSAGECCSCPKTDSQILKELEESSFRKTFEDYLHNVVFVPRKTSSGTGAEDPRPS
Insulin receptor (Homo sapiens), sequence (P06213 763-1382 limits assumed): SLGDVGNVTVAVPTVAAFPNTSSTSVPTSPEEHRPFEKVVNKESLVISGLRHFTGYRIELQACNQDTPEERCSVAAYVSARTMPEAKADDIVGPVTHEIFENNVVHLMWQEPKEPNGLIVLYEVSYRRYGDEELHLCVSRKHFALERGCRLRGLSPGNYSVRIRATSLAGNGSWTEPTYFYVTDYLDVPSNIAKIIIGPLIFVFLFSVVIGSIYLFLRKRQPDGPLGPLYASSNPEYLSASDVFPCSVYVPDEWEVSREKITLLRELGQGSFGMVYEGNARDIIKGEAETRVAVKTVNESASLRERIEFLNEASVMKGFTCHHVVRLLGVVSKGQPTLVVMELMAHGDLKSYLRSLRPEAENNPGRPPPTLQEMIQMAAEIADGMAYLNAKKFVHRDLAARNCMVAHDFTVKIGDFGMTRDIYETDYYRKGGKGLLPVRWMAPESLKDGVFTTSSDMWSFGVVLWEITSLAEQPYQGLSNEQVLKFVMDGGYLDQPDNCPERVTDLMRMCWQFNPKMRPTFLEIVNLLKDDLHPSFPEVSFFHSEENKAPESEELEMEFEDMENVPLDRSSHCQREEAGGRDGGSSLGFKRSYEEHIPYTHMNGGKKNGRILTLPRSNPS
Serine/threonine-protein kinase PAK 4 (Homo sapiens), sequence (O96013 whole entry, looked up): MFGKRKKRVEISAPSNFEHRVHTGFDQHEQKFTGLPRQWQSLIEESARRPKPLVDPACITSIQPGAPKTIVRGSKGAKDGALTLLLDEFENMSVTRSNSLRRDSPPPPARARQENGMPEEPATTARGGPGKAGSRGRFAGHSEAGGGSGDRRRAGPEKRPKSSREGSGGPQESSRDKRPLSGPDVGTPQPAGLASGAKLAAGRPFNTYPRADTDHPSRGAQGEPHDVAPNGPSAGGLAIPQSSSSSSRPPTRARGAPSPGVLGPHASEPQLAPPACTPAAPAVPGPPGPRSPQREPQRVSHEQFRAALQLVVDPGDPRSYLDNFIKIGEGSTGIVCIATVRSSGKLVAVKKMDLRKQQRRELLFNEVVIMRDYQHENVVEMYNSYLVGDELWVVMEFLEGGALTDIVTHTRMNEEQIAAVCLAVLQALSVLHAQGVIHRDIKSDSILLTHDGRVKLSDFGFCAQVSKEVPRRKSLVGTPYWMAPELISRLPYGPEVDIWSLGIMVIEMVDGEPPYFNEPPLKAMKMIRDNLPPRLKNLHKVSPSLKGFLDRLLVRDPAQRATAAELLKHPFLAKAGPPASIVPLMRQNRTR
Ribosomal protein S6 kinase alpha-5 (Homo sapiens), sequence (O75582 whole entry, looked up): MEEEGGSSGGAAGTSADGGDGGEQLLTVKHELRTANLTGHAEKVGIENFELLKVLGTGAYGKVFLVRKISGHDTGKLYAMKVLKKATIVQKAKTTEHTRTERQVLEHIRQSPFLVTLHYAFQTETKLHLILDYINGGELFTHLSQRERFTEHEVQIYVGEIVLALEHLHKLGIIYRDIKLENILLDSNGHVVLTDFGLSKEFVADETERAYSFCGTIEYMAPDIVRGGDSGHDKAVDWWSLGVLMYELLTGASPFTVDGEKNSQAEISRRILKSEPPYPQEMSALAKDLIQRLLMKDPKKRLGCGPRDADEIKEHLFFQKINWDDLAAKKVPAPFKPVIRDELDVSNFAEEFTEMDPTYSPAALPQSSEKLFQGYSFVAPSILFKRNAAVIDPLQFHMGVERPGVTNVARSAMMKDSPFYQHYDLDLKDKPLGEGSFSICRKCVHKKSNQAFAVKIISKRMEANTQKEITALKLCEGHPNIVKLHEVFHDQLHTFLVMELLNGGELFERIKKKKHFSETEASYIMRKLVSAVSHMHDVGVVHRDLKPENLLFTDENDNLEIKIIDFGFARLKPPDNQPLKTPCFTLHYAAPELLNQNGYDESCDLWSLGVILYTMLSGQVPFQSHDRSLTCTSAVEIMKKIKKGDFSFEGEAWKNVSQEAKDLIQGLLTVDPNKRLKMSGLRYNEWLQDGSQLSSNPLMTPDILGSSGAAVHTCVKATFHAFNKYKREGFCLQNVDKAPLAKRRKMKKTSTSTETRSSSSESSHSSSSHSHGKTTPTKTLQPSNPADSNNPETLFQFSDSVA

On to `CN1CCN(CCC(=O)Nc2ccc3c(C#N)cnc(Nc4cccc(Br)c4)c3c2)CC1`, for which the Activity in assay [1] worked out at 81%; in [2] it was 83%; in [3], 81%; in [4], 100%; in [5], 86%; in [6], 95%. The Activity worked out at 100% in assay [7], 95% in assay [8] and 90% in assay [9].
As to `CN(C)CCCC(=O)Nc1ccc2c(C#N)cnc(Nc3cccc(Br)c3)c2c1`, the Activity was 89% in [1]; 70% in [2]; 86% in assay [3]; 100% in assay [4]; 94% in [5]; 93% in assay [6]. Further, the Activity in [7] was 98%; in assay [8], 100%; in [9] it was 100%.
`CN(C)C/C=C/C(=O)Nc1ccc2c(C#N)cnc(Nc3cccc(Br)c3)c2c1`: the Activity in assay [1] stood at 85%; in assay [2], 68%; in assay [3], 95%; in assay [4] it was 88%; in [5], 82%; in assay [6], 77%. Besides, the Activity in assay [7] was determined as 93%; in assay [8], 83%; in assay [9], 95%.
